Assay outcomes as filed in PubChem.
An excerpt weighted towards active compounds, which were near 5.1% of everything screened.
M1 antagonist: M1 muscarinic receptor (rat) antagonism | P08482 | hit rate 3.4% among 64,000 | CHO-M1 cells, Fluo-4 calcium, ACh EC80 antagonist mode; stronger effect = lower value | B-score at 10 µM;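 active = calcium fluorescence response, raw or row-and-column corrected B-score, differing from the plate sample mean either way at a set confidence level, mostly lower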
Target sequence (P08482 whole entry, looked up): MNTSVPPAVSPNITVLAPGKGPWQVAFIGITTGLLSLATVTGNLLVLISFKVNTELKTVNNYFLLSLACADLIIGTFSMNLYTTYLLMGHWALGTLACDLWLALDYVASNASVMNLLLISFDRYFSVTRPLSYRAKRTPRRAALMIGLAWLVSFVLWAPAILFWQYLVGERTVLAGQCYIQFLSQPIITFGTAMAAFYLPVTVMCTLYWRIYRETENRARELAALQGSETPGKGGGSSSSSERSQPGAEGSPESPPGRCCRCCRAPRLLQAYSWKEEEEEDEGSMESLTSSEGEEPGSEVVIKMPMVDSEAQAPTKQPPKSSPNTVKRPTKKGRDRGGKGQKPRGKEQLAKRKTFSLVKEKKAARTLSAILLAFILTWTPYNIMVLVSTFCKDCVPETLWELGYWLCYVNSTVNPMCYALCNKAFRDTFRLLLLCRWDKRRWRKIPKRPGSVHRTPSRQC
E coli WT exp: blocks growth of wild type E. coli BW25113. OD600 absorbance. growth inhibition, % at 100 µM. hit rate 0.15% among 98,000;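 active = growth inhibition above about 50% at one test dose, limit read from the data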;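 also: growth measured after 20 h incubation at 37 °C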
tolC growth inh: blocks growth of E. coli BW25113 tolC mutant | OD615 | AID 573 | hit rate 2.2% among 65,000 | growth inhibition, % at 10 µM (by protocol);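 active = growth inhibition at or above a cutoff equal to the mean over every tested compound plus 3 SD, cut at about 60% in these data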;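 also: growth measured after 20 h incubation at 37 °C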
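Assay system: tolC-deleted E. coli BW25113. Medium: kanamycin-containing LB broth (50 µg/mL). Dosing: 10 µM final, single dose. Timing: bacterial growth with compound for 20 h at 37 °C. Detection: A615 absorbance measurement. Read-out basis: growth inhibition in percent.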
M1 ag: activates the M1 muscarinic receptor; CHO-M1 cells, Fluo-4 calcium fluorescence, agonist mode; stronger effect = higher value; B-score at 10 µM; hit rate 3% among 64,000;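 active = fluorescence rise, raw or as B-score row- and column-corrected plate score, outside the 99.7% band of its plate's samples, either direction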
Hsp90 block: displaces geldanamycin probe from tumor Hsp90. hit rate 0.35% among 64,000. NCI-N417 lysate Hsp90, Cy3B-geldanamycin FP displacement. inhibition, % at 30 µM. P07900;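 active = inhibition above 50%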;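 also: 0% = tracer plus lysate wells and 100% = tracer alone without lysate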
BAP1 block: inhibitors of human BAP1 deubiquitinase; calls only at 20 µM; AID 436; hit rate 0.48% among 72,000; recombinant BAP1, Ub-AMC hydrolysis fluorescence kinetic; stronger effect = lower value; Q92560;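 active = activity remaining at or below 50% of control, provided the compound also passes the data quality filters; inactive = the rest, including low values that fail the filters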;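 also: 100% = DMSO wells rate and 0% = substrate alone blank rate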
The depositor's hits bear a star; i = inactive; / = not tested or not shown.

SMILES | M1 antagonist | E coli WT exp | tolC growth inh | M1 ag | Hsp90 block | BAP1 block
CCc1c(C)nc2cc(-c3cc(OC)cc(OC)c3)nn2c1N1CCCC1 | 0.823 | -29.0 | 74.7* | 0.848 | -0.6 | /
Cc1nn(Cc2ccc(Cl)cc2)c(C)c1NC(=O)c1noc2c1CCCCC2 | -0.637 | 10.0 | 84.4* | 0.923 | -1.7 | i
CCC(C)n1c(=O)[nH]c2c(c1=O)CCC2 (stereo not given) | / | / | / | / | / | i
Cn1c(N2CCOCC2)nc2c1c(=O)n(Cc1ccc(Cl)cc1)c(=O)n2C | 0.296 | / | 3.6 | -1.21 | -4.4 | i
Cc1cccc(-c2noc(CN(C(=O)c3ccc(Br)o3)C(C)C)n2)c1 | 0.436 | -11.0 | 62.7* | 2.61 | -4.5 | i
O=C(CSc1nnc2scc(-c3ccccc3)n12)Nc1nsc(-c2ccccc2)n1 | 0.171 | -9.0 | 62.5* | 0.769 | -1.0 | i
N#Cc1nc(Cc2cccc3ccccc23)oc1NCCCn1ccnc1 | -1.82 | 9.0 | 60.9* | -1.64 | -10.9 | i
COc1ccccc1N1CCN(C(=O)c2oc3cc(C)c(C)cc3c2C)CC1 | -0.0347 | -2.0 | 71.6* | 0.618 | 1.7 | i
COc1ccc(Cn2nnnc2C(c2ccccc2)N2CCN(C3CCCC3)CC2)cc1 (stereo not given) | 1.86* | -5.0 | -2.2 | 0.553 | -0.2 | i
COC(=O)C1=C(C(=O)OC)SC(=C2C(=S)C(C)(C)N(C(=O)Cc3ccccc3)c3ccc(OC)cc32)S1 | / | / | / | / | / | i
Cc1ccc(S(=O)(=O)Cn2nnnc2CN2CCOCC2)cc1 | 0.000693 | 0.0 | -23.6 | 0.0192 | 1.8 | i
Cc1ccc(OCC(=O)Nc2c(C)n(C)n(-c3ccccc3)c2=O)cc1 | / | / | / | / | / | i
CCCCCCn1cc(C(=O)O)c(=O)c2ccccc21 | -0.0564 | 5.0 | 3.9 | 3.65 | 4.2 | i
CCN1/C(=C(\O)c2ccccc2)C(=O)c2ccccc2S1(=O)=O | 0.567 | 12.0 | 89.1* | 0.928 | -3.1 | i
Clc1ccc(C(c2nnnn2C2CCCCC2)N(Cc2cccnc2)Cc2ccco2)cc1 (stereo not given) | / | / | 69.3* | / | -0.4 | i
CCOC(=O)CSc1nnc(-c2ccncc2)n1-c1ccccc1 | / | / | / | / | / | i
O=c1[nH]c(=O)n(C2CCCCCC2)c(O)c1C=NCc1ccc(F)cc1 | 0.232 | -10.0 | 98.5* | 0.845 | -0.7 | i
CCOC(=O)c1cccc(NS(=O)(=O)c2ccc(NC(C)=O)cc2)c1 | / | 6.0 | / | / | / | /
CCCCCCCCCCn1c2c(c(=N)c3c1CCC3)CCC2 | / | 100.0* | / | / | / | /
CN1CCN(c2nc(-c3ccccc3)c3cc(Cl)ccc3n2)CC1 | -1.05 | 11.0 | 21.3 | 1.12 | 2.6 | i
O=C(O)CC1C(=O)NCCN1Cc1ccc(F)c(F)c1 (stereo not given) | 1.44* | 0.0 | -19.9 | -0.27 | -4.4 | i
CCCCn1cc(SCC(=O)O)c2ccccc21 | 21.4* | -3.0 | 2.2 | -0.545 | -9.0 | i
O=C(Nc1nccs1)C(NS(=O)(=O)c1ccc(Br)s1)c1ccccc1 (stereo not given) | 0.606 | -4.0 | 61.0* | -1.11 | -4.5 | i
Cc1ccsc1C(=O)Nc1nnc(-c2ccco2)o1 | 0.855 | 85.0* | 98.2* | -0.362 | 2.2 | i
CCC(=O)NC(=S)NNC(=O)c1ccc(OC)cc1 | / | 75.0* | / | / | / | /
SMILES | M1 antagonist | E coli WT exp | tolC growth inh | M1 ag | Hsp90 block | BAP1 block
C1=C(c2ccc(-c3ccccc3)cc2)Nc2ncnn2C1c1ccco1 (stereo not given) | -1.59 | -15.0 | 11.9 | 43.6* | -9.7 | i
O=C(Nc1nnc(-c2ccc(F)cc2)o1)c1ccco1 | -0.993 | / | 76.9* | -0.364 | 0.6 | i
CC1Sc2sc(=S)sc2SC(C)(C)C1=O (stereo not given) | / | / | / | / | / | i
Cc1noc(C)c1S(=O)(=O)N(CCc1ccccc1)Cc1ccccc1 | 0.113 | -1.0 | 62.7* | 0.725 | 0.3 | i
CC1(C)C(=O)N(Cc2ccccc2)c2ccccc2N1C(=O)c1cccc([N+](=O)[O-])c1 | / | / | / | / | / | i
S=C(c1ccc(-c2ccc(Cl)c(Cl)c2)o1)N1CCOCC1 | -0.677 | -5.0 | 64.6* | -1.23 | -7.0 | i
CCOc1ccc(C(=O)N2CCN(c3cccc(C)c3C)CC2)cc1 | -0.485 | 4.0 | 81.5* | -0.559 | 0.6 | i
CCOC(=O)c1c(NC(=O)c2ccc(Cl)cc2)sc2c1CCC2 | / | / | / | / | / | i
Cc1nnc(NCCc2ccccc2)n(N)c1=O | 1.55* | 5.0 | -7.2 | 0.0714 | -1.3 | i
CCOC(=O)c1c(C)n(C)c2ccc(OCC(O)Cn3nc(C)c(Br)c3C)cc12 (stereo not given) | -0.476 | / | 87.8* | 1.34 | -4.6 | i
CC(C)c1ccccc1OCC(=O)NCCc1nc2ccccc2[nH]1 | / | / | / | / | / | i
Cc1ccc(-n2nc3c(c2NC(=O)c2ccc(S(=O)(=O)N(C)C)cc2)CSC3)c(C)c1 | / | / | / | / | / | i
COc1ccccc1CN1CCN(C(=O)c2c(OC)cccc2OC)CC1 | / | / | / | / | / | i
CC(=O)Oc1cccc2c1C(=O)c1c(OC(C)=O)cc(C(=O)O)cc1C2=O | 0.77 | / | 9.2 | -0.16 | 101.8* | i
Cc1ccc(C)c(S(=O)(=O)C(C#N)c2nc3ccccc3nc2N2CCOCC2)c1 (stereo not given) | -0.893 | 1.0 | 70.0* | 1.4 | -4.0 | i
O=C1c2ccccc2NC(c2c(Cl)cccc2Cl)N1Cc1ccccc1 (stereo not given) | / | -22.0 | / | / | / | /
Cc1ccc2[nH]c(=O)c(C(c3nnnn3C3CCCC3)N(Cc3cccnc3)Cc3ccco3)cc2c1 (stereo not given) | -0.00734 | -12.0 | 63.3* | 0.816 | 0.2 | i
COc1ccc(-c2nnc(NC(=O)c3cc(Cl)ccc3Cl)o2)cc1 | -0.363 | 1.0 | 98.1* | 0.44 | -0.1 | i
CN(c1ccc(O)cc1)c1nc(-c2ccccc2)cs1 | -0.0654 | / | 97.6* | 0.778 | 2.0 | i
COc1ccc(C2C=C(c3ccccc3)Nc3nnnn32)cc1 (stereo not given) | 0.018 | -5.0 | -14.2 | -0.87 | 1.1 | i
COc1cccc(NC(=O)Nc2ccccc2C(=O)Nc2cccc(OC)c2)c1 | / | / | / | / | / | i
COc1cccc(-c2csc(N3CCN(C(=O)C4CCCCC4)CC3)n2)c1 | -1.05 | -28.0 | 68.7* | 3.89 | -1.0 | i
Cc1ccc(OC(=O)COc2ccc(Cl)cc2)cc1C | / | / | / | / | / | i
CCOc1ccc(N(CC(=O)Nc2ccc(C)c(C)c2)S(=O)(=O)c2c(C)noc2C)cc1 | 0.0982 | -18.0 | 61.5* | -0.489 | -2.1 | i
CCNc1nc2c(c(=O)n(C)c(=O)n2C)n1Cc1ccc(Cl)cc1 | -0.715 | / | 4.3 | 2.56* | -1.3 | i
OCCN1CCN(c2nc(-c3ccccc3)c3cc(Cl)ccc3n2)CC1 | -0.798 | 17.0 | 100.0* | 0.0229 | 1.7 | i
O=C(C[n+]1cc2ccccc2c2ccccc21)c1ccccc1 | / | 11.0 | / | / | / | /
CC1CC(C)CN(S(=O)(=O)c2ccc(C(=O)Nc3sccc3C(N)=O)cc2)C1 (stereo not given) | / | -11.0 | / | / | / | /
COc1ccc(C2(c3ccc(OC)cc3OC)C=Cc3c(ccc4ccccc34)O2)c(OC)c1 | / | / | / | / | / | i
